CCR6 antagonist = CCR6 (human) receptor antagonism. CHO-K1 CCR6 PathHunter beta-arrestin, luminescence, CCL20-stimulated. hit rate 0.49% among 340,000. P51684. inhibition, % at 20 µM;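 active means compounds whose inhibition of the agonist-driven luminescence signal at 20 µM reaches about 50%, limit read from the data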;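 further: cells stimulated with CCL20 at 14 nM final; plate controls were DMSO with CCL20 for no effect and DMSO without agonist for full effect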
APJ antagonist = APJ receptor antagonism; P35414; CHO-K1 APJ beta-arrestin complementation, luminescence; inhibition, % at 20 µM; hit rate 0.32% among 330,000; AID 2521;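 active means inhibition above about 40% at 20 µM, limit read from the data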;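 further: cells challenged with 10 nM apelin-13 agonist together with compound; plate controls were apelin-13 plus DMSO wells for no effect and DMSO wells lacking apelin-13 for full effect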
EBI2 antag = antagonists of human EBI2 receptor; P32249; inhibition, % at 5 µM; hit rate 0.81% among 360,000; EBI2 beta-arrestin recruitment, luminescence, 7a,25-OHC stimulated; in the data active means inhibition above about 38%;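 further: enzyme fragment complementation signal reports receptor beta-arrestin coupling in cells; 0% = agonist plus DMSO wells and 100% = wells without agonist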
CXCR6 inh = blocks human CXCR6 beta-arrestin recruitment | O00574 | inhibition, % at 20 µM | CHO-K1 PathHunter CXCR6 beta-arrestin, luminescence | AID 602244 | hit rate 0.36% among 360,000; in the data active means inhibition above about 34%, passing the limit was not always enough;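 further: antagonist mode with CXCL16 agonist at 10 nM final; 0% = 10 nM CXCL16 with DMSO and 100% = unstimulated wells without agonist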
APJ agonist = agonists of human APJ apelin receptor; CHO-K1 APJ PathHunter beta-arrestin, luminescence; 0% DMSO wells, 100% apelin; activation, % at 20 µM; P35414; AID 2520; hit rate 0.11% among 330,000;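 active means activation more than six SD over the plate average, tested at 20 µM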;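 further: 0% = DMSO alone and 100% = apelin-13 at 10 nM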
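assay system = CHO-K1 APJ beta-arrestin complementation cell line | input = cell density 1000 per well | dosing = compound 20 µM once, DMSO 1% | timing = compound 90 min 25 °C, reagent 1 h | measured by = luminescence from split beta-galactosidase complementation, Galacton Star/Emerald II substrate | read-out basis = APJ agonist activity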
Beta2AR agonist = agonists of human beta-2 adrenergic receptor inducing internalization; AID 504454; P07550; Am2.2-beta2AR cells, FAP receptor internalization, flow cytometry; hit rate 0.43% among 340,000; response, % (test concentration not listed);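 active means response above a set limit, near 3 SD of response in nonfluorescent compounds, cut at about 42% in these data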
Target sequence (P07550 whole entry, looked up): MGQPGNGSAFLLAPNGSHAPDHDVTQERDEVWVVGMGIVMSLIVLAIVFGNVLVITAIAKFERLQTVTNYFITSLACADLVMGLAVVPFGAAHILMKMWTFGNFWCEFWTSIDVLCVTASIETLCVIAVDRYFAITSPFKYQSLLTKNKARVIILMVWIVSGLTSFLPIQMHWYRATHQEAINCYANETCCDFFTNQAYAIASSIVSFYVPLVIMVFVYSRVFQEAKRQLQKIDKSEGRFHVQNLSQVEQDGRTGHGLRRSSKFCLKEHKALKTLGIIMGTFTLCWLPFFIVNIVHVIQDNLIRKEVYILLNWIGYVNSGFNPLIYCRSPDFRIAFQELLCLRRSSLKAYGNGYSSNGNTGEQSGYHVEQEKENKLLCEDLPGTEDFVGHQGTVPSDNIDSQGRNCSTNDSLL
EBI2 antag conf = confirmation of human EBI2 receptor antagonists; inhibition, % at 5 µM; shares compounds with EBI2 antag; AID 651997; hit rate 29% among 2,400; EBI2 beta-arrestin luminescence, 7a,25-OHC antagonism;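 active means inhibition of at least 50%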
EBI2 ag = activates EBI2, counter-screen for EBI2 antagonists | shares compounds with EBI2 antag | EBI2-expressing cells, agonist mode, luminescence, 60 min; 0% vehicle, 100% 7α,25-dihydroxycholesterol control | activation, % at 5 µM | 2,400 tested, under 10 active | AID 652000;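 active means activation of at least 50%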
bGal cs = counter-screen for EBI2 antagonists: E. coli beta-galactosidase inhibition. shares compounds with EBI2 antag. purified beta-galactosidase, luminescent Galacton Star, 15 min. inhibition, % at 5 µM. hit rate 1% among 2,400. AID 652176;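 active means replicate-average signal at least 3 plate SD below neutral wells, shown as high inhibition, flagging enzyme-inhibiting false positives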;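 further: 0% = DMSO wells with enzyme and 100% = wells lacking enzyme; higher means stronger loss of beta-gal luminescence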
Active calls of the source: *; · = no result shown. Compounds with a hit are over-represented: about 1.8% of the library has one in this group of screens.

SMILES	CCR6 antagonist	APJ antagonist	EBI2 antag	CXCR6 inh	APJ agonist	Beta2AR agonist	EBI2 antag conf	EBI2 ag	bGal cs
CC(NCCS(=O)(=O)c1ccc(Cl)cc1)c1cccc(Cl)c1 (centres undefined)	11	20	74*	4	2	2	38	0	4
Nc1ncnc2c1ncn2[C@@H]1O[C@H](CNC(=O)[C@H](N)Cc2cscn2)[C@@H](O)[C@H]1O	7	·	-10	-3	·	9	·	·	·
Cn1c(COc2ccccc2O)[n+](C)c2ccccc21	-1	23	-7	4	-3	-4	·	·	·
Cc1cccc(OCC(=O)N2CCN(C(=O)COc3ccc(Cl)cc3)CC2)c1	3	0	84*	-7	-3	-1	50*	-1	-15
CSCCNC(=O)C1(C)CCN1C(=O)c1cc(C)n(C)n1 (centres undefined)	·	·	-2	-1	·	·	·	·	·
COc1ccccc1N(CC(=O)NCCSc1ccc(Cl)cc1)S(C)(=O)=O	6	1	80*	-5	-2	-1	62*	1	4
O=C1C=C(c2ccc3[nH]ccc3c2)C[C@@H](c2ccc(Cl)cc2)C1	20	1	64*	3	-1	10	34	0	4
CC1CC(C)CN(C(=O)CN2C(=O)NC3(CCCCCC3)C2=O)C1 (centres undefined)	0	13	-4	-1	0	17	·	·	·
COc1ccc(C2=Nc3ccccc3N(C(=O)c3ccc4ncccc4c3)C2C(=O)NC2CCCC2)cc1 (centres undefined)	·	·	2	·	·	·	·	·	·
CCOc1ccc(NC(=O)CCC(=O)N/N=C2\CCCc3ccccc32)cc1	18	-11	10	2	8	0	·	·	·
COc1ccc(OCC(O)CNC(=O)c2ccc(Br)cc2)cc1 (centres undefined)	21	-13	53*	3	-2	-1	36	1	9
N#C/C(=C\c1ccccc1)C(=O)NNS(=O)(=O)c1ccc(Br)cc1	13	21	-9	9	2	1	·	·	·
O=C(CCCN1C(=O)/C(=C/c2cccs2)SC1=S)NNC(=O)c1ccc(F)cc1	19	15	63*	14	-3	-9	19	-2	-11
Cc1cc(C)n(-c2nc(SCC(=O)O)c3c4c(sc3n2)COC(C)(C)C4)n1	10	-8	18	-5	0	-3	·	·	·
Nc1c(C(=O)c2ccccc2)sc(Nc2ccccc2)c1S(=O)(=O)c1ccccc1	32	-12	46*	20	-3	-4	50*	4	3
CCn1cc(C(=O)NN)c(=O)c2cc(F)c(NC3CCCCC3)cc21	3	6	91*	7	1	-6	62*	1	1
Cc1ccc2[nH]c(C(=O)N3CCN(C(c4ccccc4)c4ccccc4)CC3)cc2c1	9	-4	89*	2	-2	1	86*	-1	-11
CC(=O)N1N=C(c2ccccc2)CC1c1cccc([N+](=O)[O-])c1 (centres undefined)	46	39	21	34	-6	-9	·	·	·
CSc1cccc(NC(=O)/C=C/c2ccc(Cl)cc2)c1	17	-24	59*	-8	-3	-5	68*	2	-2
COc1cc2oc(=O)cc(CN3CCCCC3)c2cc1Cl	·	·	-6	-5	·	·	·	·	·
Cc1ccc(Nc2ccc(C(=O)NC3CCCCC3)cn2)cc1	10	-13	84*	-2	0	12	58*	0	-11
Nc1ccccc1N=Cc1ccc(-c2cccc(Cl)c2)o1	11	-8	42*	25	9	-5	33	-1	-8
CCc1nc2ccc(C(=O)NCCOc3ccc(OC)cc3)cn2c1N(C)Cc1ccc(N(C)C)cc1	·	·	49*	16	·	·	23	-1	-8
O=C(c1cc2ccccc2o1)N1CCN(S(=O)(=O)c2ccccc2)CC1	14	12	75*	4	-2	3	41	1	6
Cc1nc(CS(=O)(=O)c2ccc(Cl)cc2)cc(Sc2ccc(Cl)cc2)n1	1	0	73*	-1	-5	0	62*	0	11
SMILES	CCR6 antagonist	APJ antagonist	EBI2 antag	CXCR6 inh	APJ agonist	Beta2AR agonist	EBI2 antag conf	EBI2 ag	bGal cs
Cc1ccc(/C=C/C(=O)N2CCN(S(=O)(=O)c3c(C)c(C)cc(C)c3C)CC2)o1	5	5	50*	9	-4	4	32	1	3
CCCCNC(=O)C1CC(=O)N(CCc2ccc(C)cc2)C1 (centres undefined)	5	5	9	-5	-1	6	·	·	·
O=C(/C=C/c1ccc(Br)cc1)N1CCN(Cc2ccccc2)CC1	6	10	96*	-4	4	-8	85*	-1	-7
COC(C(=O)Nc1ccnn1C1CCN(Cc2ccc(C)s2)CC1)c1ccccc1 (centres undefined)	-4	18	10	-13	1	-22	·	·	·
Cc1cccc(N2CCN(C3=NC(=O)C(Cc4ccccc4)S3)CC2)c1 (centres undefined)	10	-8	10	-6	-3	2	·	·	·
Cc1ccc(-c2nc(CN(Cc3cnn(C)c3)C(C)C)c(C)o2)o1	12	2	-6	3	-2	3	·	·	·
COc1cccc(-c2csc(N3CCN(C(=O)Nc4ccc(Cl)cc4)CC3)n2)c1	-12	-2	42*	-18	-1	4	22	-1	2
COC(=O)c1ccccc1-c1ccc(/C=N/NC(=O)c2cc3ccccc3o2)o1	3	-10	4	-2	1	8	·	·	·
CC(OC(=O)C1=COCCO1)C(=O)NC1CCCCC1 (centres undefined)	·	·	-10	1	·	·	·	·	·
Cc1cc(OCC(=O)N2CCN(c3ccccn3)CC2)cc(C)c1Br	-3	-5	62*	5	3	-6	65*	1	-2
O=C(CN1CCN(C(=O)C2CCN(C(=O)/C=C/c3ccccc3)CC2)CC1)Nc1ccccc1Cl	11	11	88*	5	0	3	56*	1	6
COc1ccc(-n2cc(-c3ccccc3)[nH]c2=S)cc1	9	-19	74*	-10	5	-14	48	-1	-14
O=C(OCc1cc(=O)n2ccsc2n1)c1ccccc1NCCO	5	0	-9	-6	-1	1	·	·	·
Cc1ccc(NC(=O)c2ccc(S(=O)(=O)N3CCC(C)CC3)cc2)cc1	6	9	53*	-3	-1	11	12	2	4
O=C1NC[C@H](CCCCN2C[C@H](Cc3ccccc3)N(CCc3ccc(O)cc3)C(=O)C2=O)N(CC2CCCCC2)C1=O	·	·	-8	-3	·	·	·	·	·

High-throughput results (PubChem)
